Assay results reported in ChEMBL document CHEMBL5346861, “Designing quinoline-isoniazid hybrids as potent anti-tubercular agents inhibiting mycolic acid biosynthesis” (Eur J Med Chem, 2022).
Values after ≈ are worked out from the molar mass of the structure shown. Active and inactive are the calls of the source. No cut-off for these calls is given here.

Key:
[1] = test system: Mycobacterium tuberculosis; assay: Antimycobacterial activity against Mycobacterium tuberculosis mc2 6230 assessed as inhibition of bacterial growth measured after 7 days by broth dilution method; format: functional; conditions: mc2 6230, 168 h, time 7 day
In short: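 Pantothenate auxotroph carrying empty pMV261. 2-fold serial dilutions, 37 °C, no agitation, 7 days. MIC99 is the lowest concentration with no turbidity change. DMSO vehicle control.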

[2] = test system: Mycobacterium tuberculosis; assay: Antimycobacterial activity against Mycobacterium tuberculosis mc2 6230 assessed as reduction in log10 CFU at 20 times of MIC measured after 6 days by time-killing kinetics assay; format: functional; conditions: time 6 day
In short: (§1)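 Exposed to 1x, 5x or 20x MIC at 37 °C for up to 6 days. Serial dilutions plated on 7H10/OADC/pantothenate and colonies counted after 3 weeks. Mean of four independent experiments in technical triplicate, with SD. DMSO negative control.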

Vero = assay: Cytotoxicity against African green monkey Vero cells assessed as reduction in cell viability measured after 24 hrs by resazurin staining based analysis; format: toxicity; conditions: chlorocebus sabaeus
In short: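 Vero cells in RPMI 1640 with 10% FCS, 2×10^4 cells/well, adhered overnight at 37 °C and 5% CO₂. Compounds added at 100 to 0.78 µg/mL for 24 hrs. 10% resazurin added for 4 hrs, fluorescence read at ex 540/em 590 nm.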

[3] = Selectivity index, […] Mycobacterium marinum M strain to CC50 for cytotoxicity against human THP-1 cells; format: toxicity, cell-based; conditions: read-out: Selectivity Index
[4] = Cytotoxicity against human THP-1 cells assessed as reduction in cell viability measured after 72 hrs by resazurin staining based analysis; format: toxicity
In short: (§2)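 THP-1 monocytes differentiated with 20 ng/mL PMA for 48 hrs at 1×10^5 cells/well. Compounds added by serial dilution from 100 µg/mL for 24 or 72 hrs at 37 °C and 5% CO₂. Resazurin 10% for 4 hrs, fluorescence at ex 540/em 590 nm. Mean of three independent experiments in triplicate. INH and RFB reference drugs.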

[5] = Cytotoxicity against human THP-1 cells assessed as reduction in cell viability measured after 24 hrs by resazurin staining based analysis; format: toxicity; in short: as §2
[6] = test system: Mycobacterium tuberculosis; assay: Antimycobacterial activity against Mycobacterium tuberculosis mc2 6230 assessed as reduction in log10 CFU at 1 time of MIC measured after 6 days by time-killing kinetics assay; format: functional, organism-based; conditions: time 6.0 day; in short: as §1
[7] = Selectivity index, […] Mycobacterium tuberculosis H37Rv to CC50 for cytotoxicity against human THP-1 cells; format: toxicity, cell-based; conditions: read-out: Selectivity Index
[8] = test system: Mycobacteroides abscessus; assay: Antimycobacterial activity against Mycobacterium abscessus CIP104536 smooth variant assessed as inhibition of bacterial growth measured after 4 days by broth dilution method; format: functional; conditions: CIP104536, 96 h, time 4 day
In short: (§3)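 MIC99 by CLSI broth 2-fold serial dilution in CaMHB. Inoculum 5.10⁶ CFU/mL. Incubated at 30 °C and read by turbidity after 4 days. DMSO vehicle control, INH reference.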

[9] = test system: Mycobacterium tuberculosis; assay: Antimycobacterial activity against Mycobacterium tuberculosis mc2 6230 assessed as reduction in log10 CFU at 5 times of MIC measured after 3 days by time-killing kinetics assay; format: functional; conditions: time 3 day; in short: as §1
Mycobacterium marinum = assay: Antimycobacterial activity against Mycobacterium marinum M strain assessed as inhibition of bacterial growth measured after 6 days by broth dilution method; format: functional; conditions: 144 h, time 6 day
In short: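 MIC99 by 2-fold serial broth dilution in 7H9 with 10% OADC and 0.025% tyloxapol. Inoculum 5.10⁶ CFU/mL. Incubated without agitation at 30 °C, scored for no turbidity change after 6 days. DMSO vehicle control.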

[10] = Selectivity index, […] Mycobacterium abscessus CIP104536 rough variant to CC50 for cytotoxicity against human THP-1 cells; format: toxicity, cell-based; conditions: read-out: Selectivity Index
[11] = test system: Mycobacteroides abscessus; assay: Antimycobacterial activity against Mycobacterium abscessus CIP104536 rough variant assessed as inhibition of bacterial growth measured after 4 days by broth dilution method; format: functional; conditions: CIP104536, 96 h, time 4 day; in short: as §3
[12] = test system: Mycobacterium tuberculosis; assay: Antimycobacterial activity against Mycobacterium tuberculosis mc2 6230 assessed as inhibition of bacterial growth at 1 ug/ml measured after 7 days by broth dilution method; format: functional, organism-based; conditions: dose 1.0 µg/ml, time 7.0 day
[13] = Selectivity index, […] Mycobacterium abscessus CIP104536 smooth variant to CC50 for cytotoxicity against human THP-1 cells; format: toxicity, cell-based; conditions: read-out: Selectivity Index
[14] = test system: Mycobacterium tuberculosis; assay: Antimycobacterial activity against Mycobacterium tuberculosis H37Rv assessed as inhibition of bacterial growth; format: functional

With `O=Cc1ccc(OCc2cn(-c3ccnc4cc(Cl)ccc34)nn2)cc1` the MIC [1] was greater than 200 µg/mL.
With `COc1cc(C=O)ccc1OCc1cn(-c2ccnc3cc(Cl)ccc23)nn1` the MIC [1] was greater than 200 µg/mL.
Compound `COc1cc(/C=N/NC(=O)c2cnccn2)ccc1OCc1cn(CCNc2ccnc3cc(Cl)ccc23)nn1` has an MIC [1] greater than 200 µg/mL.
For `O=C(N/N=C/c1ccc(OCc2cn(-c3ccnc4cc(Cl)ccc34)nn2)cc1)c1ccncc1`, the Activity [2] was roughly 3 log10CFU/ml, the Activity (Vero) was “Non-Toxic” and the selectivity ratio [3] was greater than 200. The CC50 at 72 h [4] was greater than 100 µg/mL, the CC50 at 24 h [5] was greater than 100 µg/mL and the Activity [6] was “Active”. It also gave a selectivity ratio [7] greater than 200, an MIC [8] greater than 200 µg/mL and an Activity [9] of 2 log10CFU/ml. The MIC [1] was 0.25 µg/mL (≈ 0.517 µM), the MIC (Mycobacterium marinum) was greater than 200 µg/mL and the selectivity ratio [10] was greater than 200. For the same compound, the MIC [11] was greater than 200 µg/mL, the Activity [12] was “Active” and the selectivity ratio [13] was greater than 200.
Compound `O=C(N/N=C/c1ccccc1)c1ccncc1` [N'-BENZYLIDENE ISONICOTINOHYDRAZIDE] has an MIC [14] of 0.05 µg/mL.
With `O=C(N/N=C/c1ccc(OCc2cn(CCNc3ccnc4cc(Cl)ccc34)nn2)cc1)c1cccnc1` the MIC [1] was greater than 200 µg/mL.
Compound `COc1cc(/C=N/NC(=O)c2ccncc2)ccc1OCc1cn(-c2ccnc3cc(Cl)ccc23)nn1` has an Activity [2] of roughly 3 log10CFU/ml, a selectivity ratio [3] greater than 200 and a CC50 at 72 h [4] greater than 100 µg/mL. For the same compound, the CC50 at 24 h [5] was greater than 100 µg/mL, the Activity [6] was “Active” and the selectivity ratio [7] was greater than 200. For the same compound, the MIC [8] was greater than 200 µg/mL, the Activity [9] was 2 log10CFU/ml and the MIC [1] was 0.5 µg/mL (≈ 0.973 µM). It also gave an MIC (Mycobacterium marinum) greater than 200 µg/mL, a selectivity ratio [10] greater than 200 and an MIC [11] greater than 200 µg/mL. For the same compound, the Activity [12] was “Active” and the selectivity ratio [13] was greater than 200.
In the case of `O=C(N/N=C/c1ccc(OCc2cn(-c3ccnc4cc(Cl)ccc34)nn2)cc1)c1cccnc1`, the MIC [1] is reported as greater than 200 µg/mL.
In the case of `COc1cc(/C=N/NC(=O)c2ccncc2)ccc1OCc1cn(CCNc2ccnc3cc(Cl)ccc23)nn1`, the Activity [2] is reported as roughly 3 log10CFU/ml, the Activity (Vero) is reported as “Non-Toxic” and the CC50 at 72 h [4] is reported as 73 µg/mL (≈ 131 µM). For the same compound, the CC50 at 24 h [5] was greater than 100 µg/mL, the Activity [6] was “Active” and the MIC [8] was greater than 200 µg/mL. It also gave an Activity [9] of 2 log10CFU/ml, an MIC [1] of 0.5 µg/mL (≈ 0.898 µM) and an MIC (Mycobacterium marinum) greater than 200 µg/mL. For the same compound, the MIC [11] was greater than 200 µg/mL and the Activity [12] was “Active”.
For `CC(C)c1ccc(-c2nc(CN3CCN(c4ccnc5cc(Cl)ccc45)CC3)no2)cc1`, the MIC [14] was 1.11 µM.
For `COc1cc(/C=N/NC(=O)c2ccncc2)ccc1OCc1cn(CCCNc2ccnc3cc(Cl)ccc23)nn1`, the Activity [2] was roughly 3 log10CFU/ml, the Activity (Vero) was “Non-Toxic” and the selectivity ratio [3] was greater than 200. For the same compound, the CC50 at 72 h [4] was greater than 100 µg/mL, the CC50 at 24 h [5] was greater than 100 µg/mL and the Activity [6] was “Active”. For the same compound, the selectivity ratio [7] was greater than 200, the MIC [8] was greater than 200 µg/mL and the Activity [9] was 2 log10CFU/ml. For the same compound, the MIC [1] was 0.25 µg/mL (≈ 0.438 µM), the MIC (Mycobacterium marinum) was 100 µg/mL (≈ 175 µM) and the selectivity ratio [10] was greater than 200. The MIC [11] was greater than 200 µg/mL, the Activity [12] was “Active” and the selectivity ratio [13] was greater than 200.
Compound `COc1cc(/C=N/NC(=O)c2cccnc2)ccc1OCc1cn(CCNc2ccnc3cc(Cl)ccc23)nn1` has an MIC [1] greater than 200 µg/mL.
`COc1cc(/C=N/NC(=O)c2cnccn2)ccc1OCc1cn(-c2ccnc3cc(Cl)ccc23)nn1` gave an MIC [1] greater than 200 µg/mL.
`COc1cc(C=O)ccc1OCc1cn(CCCNc2ccnc3cc(Cl)ccc23)nn1` showed an MIC [1] greater than 200 µg/mL.
`CO[C@H]1/C=C/O[C@@]2(C)Oc3c(C)c(O)c4c(c3C2=O)C2=NC3(CCN(CC(C)C)CC3)NC2=C(NC(=O)/C(C)=C\C=C\[C@H](C)[C@H](O)[C@@H](C)[C@@H](O)[C@@H](C)[C@H](OC(C)=O)[C@@H]1C)C4=O` [RIFABUTIN] showed a CC50 at 24 h [5] of 60 µg/mL (≈ 70.8 µM).
In the case of `O=C(N/N=C/c1ccccc1-n1cc(CN2CCN(c3ccnc4cc(Cl)ccc34)CC2)nn1)c1cccnc1`, the MIC [1] is reported as greater than 200 µg/mL.
